ChEMBL document CHEMBL1139414, “Conformationally constrained analogues of diacylglycerol. 29. Cells sort diacylglycerol-lactone chemical zip codes to produce diverse and selective biological activities” (J Med Chem, 2008)
Blank lines part the entries; values can stand above or below the compound they belong to. Activity calls are given as the source filed them. The calls are words filed in the database; no cut-off is given here.

Key:
LNCaP [1] = assay: Antitumor activity against human LnCAP cells transplanted in Swiss nude mouse assessed as reduction in ataxia telengiectasia mutated gene level at 12 mg/kg, ip administered as 2 injections at 24 hrs intervals assessed after 8 weeks by radioimmunoassay; format: functional, organism-based; design: dose 12 mg/kg; settings: in the assay text read “48 hrs after first injection” for “after 8 weeks”
In short: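 Orthotopic LNCaP prostate tumors (~100 mm³) in Swiss nude mice; 12 mg/kg i.p., two injections 24 h apart, prostate resected 48 h after first injection. ATM measured in tumor extracts relative to vehicle control.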

LNCaP [2] = assay: Induction of apoptosis in human LnCAP cells pretreated at 10 uM for 16 hrs followed by 20 Gy radiation assessed after 24 hrs post radiation by fluorescence microscopy; format: functional, cell-based
In short: (§1)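 LNCaP cells in RPMI-1640 with 0.2% human albumin replacing FCS from 24 h before the experiment; pretreated 16 h with compound (10 or 20 μM), then 20 Gy irradiation. Fixed 24 h post radiation, stained with bis-benzimide and scored by fluorescence microscopy; cells with ≥3 apoptotic bodies counted apoptotic. Average of two experiments ± SD.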

LNCaP [3] = assay: Induction of apoptosis in human LnCAP cells pretreated at 20 uM for 16 hrs followed by 20 Gy radiation assessed after 24 hrs post radiation by fluorescence microscopy; format: functional, cell-based; in short: as §1
NK92 = assay: Induction of IFN-gamma production in human NK92 cells at 1 ug/mL after 6 hrs by ELISA; format: functional, cell-based
In short: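 NK92 cells (10⁶ cells/mL) in RPMI with 10% FCS, glutamine and Pen/Strep at 37 °C for 6 h with derivative (1 μg/mL) alone or with IL12 (100 u/10⁶ cells), in duplicate wells. IFN-γ in supernatants by ELISA.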

LNCaP [4] = assay: Antitumor activity against human LnCAP cells transplanted in Swiss nude mouse assessed as inhibition of tumor growth at 12 mg/kg, ip administered daily 16 hrs prior to 10 Gy radiation during first week followed by 2 injections at 48 hrs intervals during second week assessed after 8 weeks by radioimmunoassay; format: functional, organism-based; design: dose 12 mg/kg
In short: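 Male Swiss nude mice (8–10 weeks) implanted orthotopically in prostate with 3.0×10⁶ LNCaP cells; used when serum PSA was 5.0–15.0 ng/mL. Drug 12 mg/kg i.p. in DMSO, 16 h before each 1 Gy local pelvic fraction (daily, Mon–Fri, total 10 Gy) in week 1, then two injections 48 h apart in week 2. Serum PSA by radioimmunoassay through week 8; mean per group.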

[5] = target: Transcription factor Jun (Mus musculus) (UniProt P05627); assay: Activation of AP1 expressed in BALB/c mouse JB6 cells coexpressing luciferase reportet gene at 100 ng/mL after 18 hrs relative to 12-O-tetradecanoylphorbol-13-O-acetate; format: cell-based
Sequence of Transcription factor Jun (Mus musculus) (P05627 whole entry): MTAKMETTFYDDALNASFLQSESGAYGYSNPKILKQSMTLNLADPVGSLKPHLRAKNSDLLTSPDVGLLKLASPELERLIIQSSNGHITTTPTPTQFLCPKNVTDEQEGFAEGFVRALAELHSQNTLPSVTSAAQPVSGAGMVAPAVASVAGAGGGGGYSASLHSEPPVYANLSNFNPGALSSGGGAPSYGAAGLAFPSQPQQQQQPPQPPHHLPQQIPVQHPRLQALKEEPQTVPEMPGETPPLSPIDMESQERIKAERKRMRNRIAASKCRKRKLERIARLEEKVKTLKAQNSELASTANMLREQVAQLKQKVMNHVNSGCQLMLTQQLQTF
In short: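 JB6 P+ cells seeded at 10⁴, transfected with 4x AP-1 luciferase reporter (0.2 μg DNA) using a 3:1 lipid reagent ratio; on day 3 treated with DMSO, TPA (10 ng/mL) or DAG-lactone (100 ng/mL); luciferase read 18 h later. Values normalized to TPA-induced activity; average of 6 independent assays.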

CHO [6] = assay: Translocation of GFP-tagged mouse PKCdelta from cytosol to membrane compartment of CHO cells by confocal microscopy; format: functional, cell-based; settings: Cricetulus griseus
In short: (§2)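 GFP-tagged PKC isoforms overexpressed in CHO cells; live-cell localization followed by confocal microscopy before and after ligand (300 nM). Representative of 2 (PKCβ, ε) or 3 (PKCα, δ) independent experiments.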

CHO [7] = assay: Translocation of GFP-tagged PKCepsilon from cytosol to membrane compartment of CHO cells by confocal microscopy
MCF-10A = assay: Induction of human MCF10A cell motility at 10 uM after 20 hrs by photomicroscopy relative to diacylglycerol-lactone; format: functional, cell-based
In short: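 MCF-10A cells seeded in a small circular area through a 10-hole manifold; at manifold removal, compound added to a final 10 μM (vehicle 1% v/v DMSO), 37 °C, 5% CO₂. Radial spread imaged over 20 h; radius in microns expressed as a ratio to the radius from the DAG-lactone positive control. Triplicate measurements.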

CHO [8] = assay: Translocation of GFP-tagged PKCalpha from cytosol to membrane compartment of CHO cells by confocal microscopy
CHO [9] = assay: Translocation of GFP-tagged PKCbeta from cytosol to membrane compartment of CHO cells; format: functional, cell-based; in short: as §2
[10] = Selectivity ratio of Ki for mouse PKCalpha to Ki for RasGRP3
[11] = target: Protein kinase C alpha type (Mus musculus, UniProt P20444); assay: Displacement of [3H]PDBu form mouse PKCalpha by scintillation counting
In short: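 Partially purified mouse PKCα; competition with [³H]PDBU. ID50 obtained by fitting a sigmoidal competition curve and converted to Ki = ID50/(1+L/Kd). Pure compounds tested at 6–7 concentrations; crude library compounds at a single 1 μM concentration. Triplicates per concentration, at least three experiments; mean ± SEM.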

Activity [5]: Active
SMILES: CCCC(CCC)C(=O)OCC1(CO)C/C(=C\c2ccc(C(F)(F)F)cc2)C(=O)O1 (racemic; form 1)
Activity (LNCaP [1]): Active | Activity (LNCaP [2]): Active | Activity (LNCaP [3]): Active | Activity (NK92): Active | Activity (LNCaP [4]): Active

SMILES: CCCCC(CC)C(=O)OCC1(CO)C/C(=C\c2ccc(F)c(Br)c2)C(=O)O1 (racemic; form 2)
Activity (CHO [6]): Active | Activity (CHO [7]): Active | Activity (MCF-10A): Active | Activity (CHO [8]): Active | Activity (CHO [9]): Active

Activity [5]: Active
SMILES: CCCC(CCC)C(=O)OCC1(CO)C/C(=C\c2ccc(F)cc2)C(=O)O1 (racemic; form 1)
Activity (LNCaP [2]): Active | Activity (LNCaP [3]): Active

SMILES: CCC(C(=O)OCC1(CO)C/C(=C\c2ccc(-c3ccc(C(F)(F)F)cc3)cc2)C(=O)O1)c1ccccc1 (racemic; form 2)
Activity (MCF-10A): Active

SMILES: O=C1OC(CO)(COC(=O)c2ccc([N+](=O)[O-])cc2)C/C1=C\c1ccc([N+](=O)[O-])cc1 (racemic; form 2)
Ratio Ki [10]: 57

Activity [5]: Active
SMILES: CCCCC(CC)C(=O)OCC1(CO)C/C(=C\c2ccc(Cl)c(F)c2)C(=O)O1 (racemic; form 2)
Activity (NK92): Active

Ki [11]: 0.0101 µM | Activity [5]: Active
SMILES: CCCCC(CC)C(=O)OCC1(CO)C/C(=C/c2ccc(Cl)c(F)c2)C(=O)O1 (racemic)
Activity (NK92): Active

Activity [5]: Active
SMILES: CCCCC(CC)C(=O)OCC1(CO)C/C(=C\c2ccc(Cl)cc2)C(=O)O1 (racemic; form 2)
Activity (NK92): Active
